Results: ChEMBL document CHEMBL1126030, “Synthesis and antiviral activity of a series of HIV-1 protease inhibitors with functionality tethered to the P1 or P1' phenyl substituents: X-ray crystal structure assisted design” (J Med Chem, 1992)

Key:
H9 [1] = test: In vitro anti viral activity against HIV-1 in human H9 T-lymphoid cell culture by p-24-ELISA assay; assay type: functional
Summary of the method: (§1)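 Read-out is the minimum cell culture inhibitory concentration (CIC), the lowest concentration that fully prevents spread of viral infection in the human cell culture. Spread is scored by fixed-cell immunofluorescence or by p24 ELISA.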

[2] = molecular target: Human immunodeficiency virus type 1 protease (Human immunodeficiency virus 1) (UniProt Q72874); test: Ratio of inhibitory activity on HIV-1 protease (IC50) to antiviral activity against HIV-1 in human H9 T-lymphoid cell-ELISA assay(CIC); assay type: functional, cell-based
Summary of the method: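 Ratio of enzyme IC50 against HIV-1 protease to CIC. CIC is the minimum cell culture inhibitory concentration that prevents spread of HIV-1 infection in human H9 T-lymphoid cells, read out by p24 ELISA.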

[3] = molecular target: T1, Human immunodeficiency virus type 1 protease (Human immunodeficiency virus 1, UniProt Q72874); test: (§2) In vitro enzyme inhibitory activity against HIV-1 protease.
H9 [4] = test: In vitro anti viral activity against HIV-1 in human H9 T-lymphoid cell culture by fixed cell immunofluorescence assay; assay type: functional; summary of the method: as §1
MT4 [5] = test: In vitro anti viral activity against HIV-1(WMJ-2) in MT-4 T-lymphoid cell culture by fixed cell immunofluorescence assay; assay type: functional, Homo sapiens; summary of the method: as §1
MT4 [6] = test: In vitro anti viral activity against HIV-1(RF) in MT-4 T-lymphoid cell culture by fixed cell immunofluorescence assay; assay type: functional, Homo sapiens; summary of the method: as §1
[7] = molecular target: T1, Human immunodeficiency virus type 1 protease; test: as §2; assay type: functional
MT4 [8] = test: In vitro anti viral activity against HIV-1(IIIb) MT-4 T-lymphoid cell culture by fixed cell immunofluorescence assay; assay type: functional, Homo sapiens; summary of the method: as §1
Homo sapiens [9] = species on record: Homo sapiens; test: In vitro anti viral activity against HIV-1(IIIb) in peripheral blood lymphocytes by p-24-ELISA assay; assay type: functional; summary of the method: as §1
H9 [10] = test: In vitro anti viral activity against SIV(mne) in H9 T-lymphoid cell culture by fixed cell immunofluorescence assay; assay type: functional, Homo sapiens; summary of the method: as §1
H9 [11] = test: In vitro anti viral activity against SIV-mac251 in H9 T-lymphoid cell culture by fixed cell immunofluorescence assay; assay type: functional, Homo sapiens; summary of the method: as §1
Homo sapiens [12] = species on record: Homo sapiens; test: In vitro anti viral activity against HIV-1(IIIb) in peripheral blood lymphocytes by fixed cell immunofluorescence assay; assay type: functional; summary of the method: as §1
Homo sapiens [13] = species on record: Homo sapiens; test: In vitro anti viral activity against HIV-1(SF162) in monocytes/macrophages by fixed cell immunofluorescence assay; assay type: functional; summary of the method: as §1
MT4 [14] = test: In vitro anti viral activity against HIV-1(MN) in MT-4 T-lymphoid cell culture by fixed cell immunofluorescence assay; assay type: functional, Homo sapiens; summary of the method: as §1
H9 [15] = test: In vitro anti viral activity against HIV-1(IIIb) in H9 T-lymphoid cell culture by p-24 ELISA assay; assay type: functional, Homo sapiens; summary of the method: as §1
H9 [16] = test: In vitro anti viral activity against HIV-1(IIIb) in H9 T-lymphoid cell culture by fixed cell immunofluorescence assay; assay type: functional, Homo sapiens; summary of the method: as §1
MT4 [17] = test: In vitro anti viral activity against HIV-1(RUTZ) in MT-4 T-lymphoid cell culture by fixed cell immunofluorescence assay; assay type: functional, Homo sapiens; summary of the method: as §1
MT4 [18] = test: In vitro anti viral activity against HIV-1(IIIb) MT-4 T-lymphoid cell culture by p-24-ELISA assay; assay type: functional, Homo sapiens; summary of the method: as §1
MT4 [19] = test: In vitro anti viral activity against HIV-1(IIIB) in MT-4 T-lymphoid cell culture by p-24-ELISA assay; assay type: functional, Homo sapiens; summary of the method: as §1

Row | SMILES | CIC (H9 [1]) [nM] | I/C [2] | IC50 [3] [nM] | CIC (H9 [4]) [nM] | also measured
1 | CN1CCN(CCOc2ccc(C[C@H](C[C@H](O)[C@H](Cc3ccccc3)NC(=O)OC(C)(C)C)C(=O)NC3c4ccccc4C[C@H]3O)cc2)CC1 (some centres undefined) | 100 | 0.002 | 0.2 | – | –
2 | CC(C)(C)OC(=O)N[C@@H](Cc1ccccc1)[C@@H](O)C[C@@H](Cc1ccc(OCCN2CCS(=O)(=O)CC2)cc1)C(=O)NC1c2ccccc2C[C@H]1O (some centres undefined) | 100 | 0.0008 | 0.08 | – | –
3 | CC(C)(C)OC(=O)N[C@@H](Cc1ccccc1)[C@@H](O)C[C@@H](Cc1ccc(OCCN2CCOCC2)cc1)C(=O)N[C@H]1c2ccccc2C[C@H]1O | 50 | 0.038 | – | 12 | CIC (MT4 [5]): 12 nM; CIC (MT4 [6]): 50 nM; IC50 [7]: 0.45 nM; CIC (MT4 [8]): 25 nM; CIC (Homo sapiens [9]): 25 nM; CIC (H9 [10]): 200 nM; CIC (H9 [11]): 800 nM; CIC (Homo sapiens [12]): 0.78 nM; CIC (Homo sapiens [13]): 50 nM; CIC (MT4 [14]): 25 nM; CIC (H9 [15]): 25 nM; CIC (H9 [16]): 12 nM; CIC (MT4 [17]): 12 nM; CIC (MT4 [18]): 50 nM
4 | CC(C)(C)OC(=O)N[C@@H](Cc1ccc(OCCN2CCOCC2)cc1)[C@@H](O)C[C@@H](Cc1ccccc1)C(=O)NC1c2ccccc2C[C@H]1O (some centres undefined) | – | 0.011 | 0.55 | 50 | –
5 | CC(C)(C)OC(=O)N[C@@H](Cc1ccc(OCCN2CCOCC2)cc1)[C@@H](O)C[C@@H](Cc1ccc(OCCN2CCOCC2)cc1)C(=O)NC1c2ccccc2C[C@H]1O (some centres undefined) | – | 0.019 | 1.9 | 100 | –
6 | CC(C)(C)OC(=O)N[C@@H](Cc1ccc(O)cc1)[C@@H](O)C[C@@H](Cc1ccc(O)cc1)C(=O)NC1c2ccccc2C[C@H]1O (some centres undefined) | – | 0.0002 | 0.15 | 780 | –
7 | CC(C)(C)OC(=O)N[C@@H](Cc1ccccc1)[C@@H](O)C[C@@H](Cc1ccc(OCCN2CC[S+]([O-])CC2)cc1)C(=O)NC1c2ccccc2C[C@H]1O (some centres undefined) | – | 0.00035 | 0.07 | 200 | –
8 | COCCN(CCOC)CCOc1ccc(C[C@H](C[C@H](O)[C@H](Cc2ccccc2)NC(=O)OC(C)(C)C)C(=O)NC2c3ccccc3C[C@H]2O)cc1 (some centres undefined) | – | 0.018 | 0.9 | 50 | –
9 | CC(C)(C)OC(=O)N[C@@H](Cc1ccccc1)[C@@H](O)C[C@@H](Cc1ccc(OCCN2CCSCC2)cc1)C(=O)NC1c2ccccc2C[C@H]1O (some centres undefined) | – | 0.0094 | 0.47 | 50 | –
10 | CC(C)(C)OC(=O)N[C@@H](Cc1ccccc1)[C@@H](O)C[C@@H](Cc1ccc(OCC[N+]2([O-])CCOCC2)cc1)C(=O)NC1c2ccccc2C[C@H]1O (some centres undefined) | 100 | 0.002 | 0.2 | – | –
11 | CC(C)(C)OC(=O)N[C@@H](Cc1ccccc1)[C@@H](O)C[C@@H](Cc1ccc(OCc2ccccc2)cc1)C(=O)NC1c2ccccc2C[C@H]1O (some centres undefined) | 50 | 0.0036 | 0.18 | – | –
12 | CN(C)CCOc1ccc(C[C@H](C[C@H](O)[C@H](Cc2ccccc2)NC(=O)OC(C)(C)C)C(=O)NC2c3ccccc3C[C@H]2O)cc1 (some centres undefined) | – | 0.0025 | 1 | 400 | –
13 | CC(C)(C)OC(=O)N[C@@H](Cc1ccccc1)[C@@H](O)CC(Cc1ccc(OCC(=O)O)cc1)C(=O)NC1c2ccccc2C[C@H]1O (some centres undefined) | >400 | < 0.0001 | 0.04 | – | –
14 | CC(C)(C)OC(=O)N[C@@H](Cc1ccccc1)[C@@H](O)C[C@@H](Cc1ccc(OCC(=O)N2CCOCC2)cc1)C(=O)NC1c2ccccc2C[C@H]1O (some centres undefined) | 50 | 0.004 | 0.2 | – | –
15 | CC(C)(C)OC(=O)N[C@@H](Cc1ccccc1)[C@@H](O)C[C@@H](Cc1ccc(OCCO)cc1)C(=O)NC1c2ccccc2C[C@H]1O (some centres undefined) | 50 | 0.0018 | 0.09 | – | –
16 | CC(C)(C)OC(=O)N[C@@H](Cc1ccccc1)[C@@H](O)C[C@@H](Cc1ccc(OCCCN2CCOCC2)cc1)C(=O)NC1c2ccccc2C[C@H]1O (some centres undefined) | – | 0.01 | 2 | 200 | –
17 | CC(C)(C)OC(=O)N[C@@H](Cc1ccccc1)[C@@H](O)C[C@@H](Cc1ccc(O)cc1)C(=O)N[C@H]1c2ccccc2C[C@H]1O | 50 | 0.0032 | 0.16 | 25 | –
18 | NC1N=CNc2c1ncn2[C@H]1CC[C@@H](CO)O1 (some centres undefined) | – | – | – | 25000 | –
19 | Cc1cn([C@H]2C[C@H](N=[N+]=[N-])[C@@H](CO)O2)c(=O)[nH]c1=O [ZIDOVUDINE] | – | – | – | – | CIC (MT4 [19]): 25 nM
20 | CC(C)(C)OC(=O)N[C@@H](Cc1ccccc1)[C@@H](O)C[C@@H](Cc1ccc(OCCN2CCCCC2)cc1)C(=O)NC1c2ccccc2C[C@H]1O (some centres undefined) | – | 0.004 | 1.6 | 400 | –
21 | CC(C)(C)OC(=O)N[C@@H](Cc1ccccc1)[C@@H](O)C[C@@H](Cc1ccc(OCCN2CCCC2)cc1)C(=O)NC1c2ccccc2C[C@H]1O (some centres undefined) | – | – | 1.8 | – | –
22 | CC(C)(C)OC(=O)N[C@@H](Cc1ccccc1)[C@@H](O)C[C@@H](Cc1ccccc1)C(=O)N[C@H]1c2ccccc2C[C@H]1O | – | 0.0009 | 0.35 | 400 | –
23 | CC(C)(C)OC(=O)N[C@@H](Cc1ccc(O)cc1)[C@@H](O)C[C@@H](Cc1ccccc1)C(=O)NC1c2ccccc2C[C@H]1O (some centres undefined) | 25 | 0.007 | 0.35 | 50 | –
